The record followed here is ChEMBL document CHEMBL1137299, “Elucidation of the bioactive conformation of the N-substituted trans-3,4-dimethyl-4-(3-hydroxyphenyl)piperidine class of mu-opioid receptor antagonists” (J Med Chem, 2006).

One may read the pIC50 as −log10 of the IC50, conventionally taken in molar units. Broadly, the pKi is the Ki on a negative log10 scale, so that one unit is a factor of ten. Low readings indicate a high Ki, high ones a low Ki. What is called inhibition is the share of the control response that was lost under treatment. A high value points to a strong effect. By pEC50 is commonly meant the negative decadic logarithm of the EC50, by convention in mol/L.

The target in experiment [1] is T1, Mu-type opioid receptor (Homo sapiens, UniProt P35372). Briefly: Antagonist activity against human cloned mu opioid receptor expressed in CHO cells assessed as inhibition of loperamide-stimulated [35S]GTP-gamma-S binding. Format: functional, cell-based. On the technique in general: Binding of GTPγS marks nucleotide exchange on a G protein.
T1 sequence (P35372 whole entry): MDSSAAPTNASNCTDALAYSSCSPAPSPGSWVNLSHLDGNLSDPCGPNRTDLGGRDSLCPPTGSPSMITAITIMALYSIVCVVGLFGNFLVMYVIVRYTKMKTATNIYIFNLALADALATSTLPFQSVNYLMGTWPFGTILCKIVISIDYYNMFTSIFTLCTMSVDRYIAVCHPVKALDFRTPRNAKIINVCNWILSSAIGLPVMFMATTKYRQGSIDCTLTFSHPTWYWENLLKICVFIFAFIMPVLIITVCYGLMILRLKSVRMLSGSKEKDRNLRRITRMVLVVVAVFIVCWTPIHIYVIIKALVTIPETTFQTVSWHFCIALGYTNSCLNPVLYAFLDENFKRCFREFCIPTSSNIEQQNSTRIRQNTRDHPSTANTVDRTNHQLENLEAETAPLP
Experiment [2] deals with T2, Delta-type opioid receptor (Homo sapiens, UniProt P41143). Briefly: Displacement of [3H]diprenorphine from human cloned delta opioid receptor expressed in CHO cells. Format: cell-based. Background: In a radioligand displacement assay an active substance lowers the binding of a labelled ligand.
T2 sequence (P41143 whole entry): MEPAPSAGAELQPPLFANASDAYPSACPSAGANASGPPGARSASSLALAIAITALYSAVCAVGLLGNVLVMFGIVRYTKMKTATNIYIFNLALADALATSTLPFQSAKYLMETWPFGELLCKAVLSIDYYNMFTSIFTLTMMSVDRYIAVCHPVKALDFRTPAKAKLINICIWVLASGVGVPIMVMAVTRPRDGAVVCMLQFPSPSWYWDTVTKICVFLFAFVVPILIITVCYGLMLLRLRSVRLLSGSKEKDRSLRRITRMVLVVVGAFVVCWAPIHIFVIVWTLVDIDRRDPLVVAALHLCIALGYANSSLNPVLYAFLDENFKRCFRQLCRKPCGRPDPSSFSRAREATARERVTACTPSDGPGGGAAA
In experiment [3] the target is T1, Mu-type opioid receptor. Briefly: Displacement of [3H]diprenorphine from human cloned mu opioid receptor expressed in CHO cells. Format: cell-based.
The target of experiment [4] is T3, Kappa-type opioid receptor (Homo sapiens, UniProt P41145). Briefly: Displacement of [3H]diprenorphine from human cloned kappa opioid receptor expressed in CHO cells. Format: cell-based.
T3 sequence (P41145 whole entry): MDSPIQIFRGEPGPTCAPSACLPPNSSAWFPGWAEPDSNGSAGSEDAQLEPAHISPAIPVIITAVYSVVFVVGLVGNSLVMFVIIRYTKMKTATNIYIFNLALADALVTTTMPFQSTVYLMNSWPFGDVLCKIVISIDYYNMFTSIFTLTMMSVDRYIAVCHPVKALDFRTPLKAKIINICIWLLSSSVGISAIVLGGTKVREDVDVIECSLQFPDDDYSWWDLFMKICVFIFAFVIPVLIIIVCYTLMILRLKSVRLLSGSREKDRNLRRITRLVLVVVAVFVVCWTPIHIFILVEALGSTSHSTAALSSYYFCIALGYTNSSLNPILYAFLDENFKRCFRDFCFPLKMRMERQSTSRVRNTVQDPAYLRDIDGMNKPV
The target of experiment [5] is T2, Delta-type opioid receptor. Briefly: Antagonist activity against human cloned delta opioid receptor expressed in CHO cells assessed as inhibition of […]-stimulated [35S]GTP-gamma-S binding. It is filed as functional, cell-based. The procedure, abridged: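 In receptor-expressing CHO membranes (50-100 µg protein), antagonist was added to mixtures containing […] agonist. Incubated 1 h at room temperature, then centrifuged; bound radioactivity was counted by scintillation.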

The target in experiment [6] is T3, Kappa-type opioid receptor. Briefly: Antagonist activity against human cloned kappa opioid receptor expressed in CHO cells assessed as inhibition of […]-stimulated [35S]GTPgammaS binding. It is filed as functional, cell-based.
Experiment [7] has as its target T2, Delta-type opioid receptor. Briefly: Inhibition of [3H]diprenorphine binding to human cloned delta opioid receptor expressed in CHO cells at 10 uM. Format: cell-based. In outline:
(§1)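 Membranes from CHO cells stably expressing human δ, κ or μ receptor (10-80 µg protein) incubated with [3H]diprenorphine (0.5-1.0 nM) and competitor at 10 µM. Buffer: 50 mM Tris-HCl pH 7.8, 1 mM EGTA, 5 mM MgCl2, protease inhibitors. 60 min at room temperature, then GF/B filtration and scintillation counting. Nonspecific binding was defined with 10 µM naloxone. Read-out was % inhibition of specific binding.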

In experiment [8] the target is T2, Delta-type opioid receptor. Briefly: Agonist activity at human cloned delta opioid receptor expressed in CHO cells assessed as stimulation of [35S]GTP-gamma-S binding. Format: functional, cell-based. The procedure, abridged:
(§2)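 CHO membranes expressing the relevant human receptor (50-100 µg protein) were exposed to a concentration series of agonist. Incubated 1 h at room temperature, centrifuged, and bound label counted. Potency and efficacy were assessed from stimulation.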

In experiment [9] the target is T3, Kappa-type opioid receptor. Briefly: Partial agonist activity at human cloned kappa opioid receptor expressed in CHO cells assessed as stimulation of [35S]GTP-gamma-S binding. It is filed as functional, cell-based. In outline: as §2
Experiment [10] concerns the target T1, Mu-type opioid receptor. Briefly: Agonist activity at human cloned mu opioid receptor expressed in CHO cells assessed as stimulation of [35S]GTP-gamma-S binding. It is filed as functional, cell-based. In outline:
as §2

For experiment [11], the target named is T3, Kappa-type opioid receptor. Briefly: Inhibition of [3H]diprenorphine binding to human cloned kappa opioid receptor expressed in CHO cells at 10 uM. Format: cell-based. The procedure, abridged: as §1
Experiment [12] concerns the target T1, Mu-type opioid receptor. Briefly: Inhibition of [3H]diprenorphine binding to human cloned mu opioid receptor expressed in CHO cells at 10 uM. Format: cell-based. The procedure, abridged:
as §1

pEC50, pIC50, pKi: −log10 of the molar value.

For `C[C@H]1[C@@H]2CCCCN2CC[C@@]1(C)c1cccc(O)c1`, the negative logarithm of the IC50 (pIC50) at Mu-type opioid receptor [1] was 6.00. In addition, the pKi in [2] was 6.66; at Mu-type opioid receptor [3], 6.92; in [4], 7.16.
Take `C[C@H]1CN2C[C@H](c3ccccc3)CC[C@H]2C[C@@]1(C)c1cccc(O)c1`: the negative logarithm of the IC50 (pIC50) at Mu-type opioid receptor [1] is 9.27; in experiment [5], 7.80; in experiment [6], 8.92. Further, the negative-log Ki (pKi) in [2] was 7.51; on Mu-type opioid receptor [3], 9.21.
For the compound `C[C@H]1[C@H]2CC[C@@H](c3ccccc3)CN2CC[C@@]1(C)c1cccc(O)c1`, the pIC50 on Mu-type opioid receptor [1] is 6.92. The pKi is 6.55 in experiment [2], 7.43 on Mu-type opioid receptor [3] and 7.80 in experiment [4].
In the same order, the values of `C[C@H]1[C@H]2CC[C@H](c3ccccc3)CN2CC[C@@]1(C)c1cccc(O)c1` are 6.72, 7.60, 7.59 and 7.46.
The matching figures for `C[C@H]1[C@@H]2CC[C@H](c3ccccc3)CN2CC[C@@]1(C)c1cccc(O)c1`: 6.82, 6.72, 7.14 and 7.00.
In the case of `C[C@H]1CN2C[C@@H](c3ccccc3)CC[C@@H]2C[C@@]1(C)c1cccc(O)c1`, the pKi on Mu-type opioid receptor [3] was 6.37; in experiment [4], 5.85. In [7], this compound yielded an inhibition of 49%.
As for `C[C@H]1CN2C[C@@H](c3ccccc3)CC[C@H]2C[C@@]1(C)c1cccc(O)c1`, on Mu-type opioid receptor [1], the pIC50 was 6.96. Besides, the negative-log Ki (pKi) at Mu-type opioid receptor [3] is 6.96; in experiment [4], 6.36. In experiment [7], this compound registered an inhibition of 51%.
Consider `C[C@H]1CN2C[C@H](c3ccccc3)CC[C@@H]2C[C@@]1(C)c1cccc(O)c1`, for which, at Mu-type opioid receptor [1], the pIC50 is 6.68. In addition, the pKi in experiment [2] was 6.05; at Mu-type opioid receptor [3], 6.96; in experiment [4] it was 6.37.
Regarding `C[C@H]1[C@@H]2CC[C@@H](c3ccccc3)CN2CC[C@@]1(C)c1cccc(O)c1`, the results for the pEC50 (in experiment [8]; in experiment [9]; at Mu-type opioid receptor [10]) were 7.26, 6.70 and 7.28, respectively. The pKi is 8.68 in experiment [2], 9.05 at Mu-type opioid receptor [3] and 7.19 in [4].
In the case of `C[C@H]1CN2CCCC[C@H]2C[C@@]1(C)c1cccc(O)c1`, the values for the inhibition in experiment [11] and in experiment [7] were 44% and 37%, respectively. The pKi on Mu-type opioid receptor [3] is 6.03.
In the case of `C[C@H]1CN2CCCC[C@@H]2C[C@@]1(C)c1cccc(O)c1`, the pKi on Mu-type opioid receptor [3] is 6.15; in [4] it was 6.28. In [7], this compound yielded an inhibition of 40%.
For `C[C@H]1[C@H]2CCCCN2CC[C@@]1(C)c1cccc(O)c1`, the values for the inhibition (at Mu-type opioid receptor [12]; in experiment [7]) were 43% and 47%, respectively. The compound further gave a pKi in experiment [4] of 6.28.
